Measured values: ChEMBL document CHEMBL3526106, “Cytochrome P450 regulation by α-tocopherol in Pxr-null and PXR-humanized mice” (Drug Metab Dispos, 2013)

Columns and labels:
Design in all cases: dose 500 mg/kg
[1] = test system: Mus musculus; assay: Effect on Ugt1a6a gene expression in male PXR null mouse liver at 500 mg/kg for 7 to 14 days dosed through vitamin E-deficient base diet by qPCR method; format: ADME, organism-based; settings: in vivo, po
Method in brief: (§1)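 Male mice on vitamin E deficient diet, switched at eight weeks to the same diet with 500 mg/kg DL-α-tocopheryl acetate (controls kept deficient); killed at nine or 10 weeks, livers flash frozen. Hepatic mRNA by SYBR Green qPCR with 25 ng cDNA and 150 nM primers, triplicate reactions; comparative threshold cycle method against β-actin, fold change versus deficient diet; mean ± SEM, two-tailed t-test.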

[2] = test system: Mus musculus; assay: Effect on Ugt1a6a gene expression in male PXR-humanized mouse liver at 500 mg/kg for 7 to 14 days dosed through vitamin E-deficient base diet by qPCR method; format: ADME, organism-based; settings: in vivo, po; method in brief: as §1
[3] = test system: Mus musculus; assay: Induction of Cyp4f13 gene expression in male PXR null mouse liver at 500 mg/kg for 7 to 14 days dosed through vitamin E-deficient base diet by qPCR method; format: ADME, organism-based; settings: in vivo, po
Method in brief: (§2)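 Male mice (wild-type, Pxr-null, hPXR; NCI-bred) on vitamin E-deficient diet from 3 weeks of age; at 8 weeks half switched to same base diet supplemented with 500 mg/kg DL-α-tocopheryl acetate, rest kept deficient. Livers harvested at 9 and 10 weeks. qPCR: 25 ng cDNA, 150 nM each primer, SYBR Green, triplicate; comparative Ct vs β-actin; fold change enriched vs deficient diet; mean ± SEM, two-tailed unpaired t-test.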

[4] = test system: Mus musculus; assay: Reduction in Cyp4a10 gene expression in PXR-humanized mouse liver at 500 mg/kg for 7 to 14 days dosed through vitamin E-deficient base diet by qPCR method; format: ADME, organism-based; settings: in vivo, po; method in brief: as §2
[5] = test system: Mus musculus; assay: Induction of Cyp4f14 gene expression in male PXR null mouse liver at 500 mg/kg for 7 to 14 days dosed through vitamin E-deficient base diet by qPCR method; format: ADME, organism-based; settings: in vivo, po; method in brief: as §2
[6] = test system: Cyp2c55; assay: Induction of Cyp2c55 gene expression in male PXR null mouse liver at 500 mg/kg for 7 to 14 days dosed through vitamin E-deficient base diet by qPCR method; format: ADME, organism-based; settings: po, read-out: FC; method in brief: as §1
[7] = test system: Mus musculus; assay: Effect on Ugt1a7c gene expression in male PXR-humanized mouse liver at 500 mg/kg for 7 to 14 days dosed through vitamin E-deficient base diet by qPCR method; format: ADME, organism-based; settings: in vivo, po; method in brief: as §1
[8] = test system: Mus musculus; assay: Effect on Ugt1a6a gene expression in wild type mouse liver at 500 mg/kg for 7 to 14 days dosed through vitamin E-deficient base diet by qPCR method; format: ADME, organism-based; settings: in vivo, po; method in brief: as §1
[9] = test system: Mus musculus; assay: Effect on Ugt1a1 gene expression in wild type mouse liver at 500 mg/kg for 7 to 14 days dosed through vitamin E-deficient base diet by qPCR method; format: ADME, organism-based; settings: in vivo, po; method in brief: as §1
[10] = test system: Mus musculus; assay: Induction of Cyp4f14 gene expression in male PXR-humanized mouse liver at 500 mg/kg for 7 to 14 days dosed through vitamin E-deficient base diet by qPCR method; format: ADME, organism-based; settings: in vivo, po; method in brief: as §2
[11] = test system: Mus musculus; assay: Induction of Cyp4f16 gene expression in male PXR-humanized mouse liver at 500 mg/kg for 7 to 14 days dosed through vitamin E-deficient base diet by qPCR method; format: ADME, organism-based; settings: in vivo, po; method in brief: as §2
[12] = test system: Mus musculus; assay: Drug metabolism in male wild type mouse assessed as urinary alpha-carboxymethylbutylhydroxychroman glucuronide level at 500 mg/kg for 7 to 14 days dosed through vitamin E-deficient base diet by UPLC-ESI-QTOFMS method based metabolomics analysis; format: ADME, organism-based, Urine; settings: in vivo, po
[13] = test system: Mus musculus; assay: Induction of Cyp4f18 gene expression in male PXR-humanized mouse liver at 500 mg/kg for 7 to 14 days dosed through vitamin E-deficient base diet by qPCR method; format: ADME, organism-based; settings: in vivo, po; method in brief: as §2
[14] = test system: Mus musculus; assay: Induction of Cyp4f13 gene expression in male PXR-humanized mouse liver at 500 mg/kg for 7 to 14 days dosed through vitamin E-deficient base diet by qPCR method; format: ADME, organism-based; settings: in vivo, po; method in brief: as §2
[15] = test system: Mus musculus; assay: Induction of Cyp4f14 gene expression in wild type mouse liver at 500 mg/kg for 7 to 14 days dosed through vitamin E-deficient base diet by qPCR method; format: ADME, organism-based; settings: in vivo, po; method in brief: as §2
[16] = test system: Mus musculus; assay: Induction of Cyp4f15 gene expression in male PXR-humanized mouse liver at 500 mg/kg for 7 to 14 days dosed through vitamin E-deficient base diet by qPCR method; format: ADME, organism-based; settings: in vivo, po; method in brief: as §2
[17] = test system: Mus musculus; assay: Effect on Ugt2b34 gene expression in wild type mouse liver at 500 mg/kg for 7 to 14 days dosed through vitamin E-deficient base diet by qPCR method; format: ADME, organism-based; settings: in vivo, po; method in brief: as §1
[18] = test system: Mus musculus; assay: Effect on Ugt1a6b gene expression in wild type mouse liver at 500 mg/kg for 7 to 14 days dosed through vitamin E-deficient base diet by qPCR method; format: ADME, organism-based; settings: in vivo, po; method in brief: as §1
[19] = test system: Cyp2b10; assay: Induction of Cyp2b10 gene expression in wild type mouse liver at 500 mg/kg for 7 to 14 days dosed through vitamin E-deficient base diet by qPCR method; format: ADME, organism-based; settings: po, read-out: FC; method in brief: as §1
[20] = test system: Mus musculus; assay: Effect on Ugt1a1 gene expression in male PXR-humanized mouse liver at 500 mg/kg for 7 to 14 days dosed through vitamin E-deficient base diet by qPCR method; format: ADME, organism-based; settings: in vivo, po; method in brief: as §1
[21] = test system: Mus musculus; assay: Induction of Cyp2c39 gene expression in wild type mouse liver at 500 mg/kg for 7 to 14 days dosed through vitamin E-deficient base diet by qPCR method; format: ADME, organism-based; settings: in vivo, po; method in brief: as §1
[22] = test system: Mus musculus; assay: Induction of Cyp2c39 gene expression in male PXR-humanized mouse liver at 500 mg/kg for 7 to 14 days dosed through vitamin E-deficient base diet by qPCR method; format: ADME, organism-based; settings: in vivo, po; method in brief: as §1
[23] = test system: Mus musculus; assay: Effect on Ugt1a1 gene expression in male PXR null mouse liver at 500 mg/kg for 7 to 14 days dosed through vitamin E-deficient base diet by qPCR method; format: ADME, organism-based; settings: in vivo, po; method in brief: as §1
[24] = test system: Mus musculus; assay: Induction of Cyp4f18 gene expression in male PXR null mouse liver at 500 mg/kg for 7 to 14 days dosed through vitamin E-deficient base diet by qPCR method; format: ADME, organism-based; settings: in vivo, po; method in brief: as §2
[25] = test system: Mus musculus; assay: Induction of Cyp2c39 gene expression in male PXR null mouse liver at 500 mg/kg for 7 to 14 days dosed through vitamin E-deficient base diet by qPCR method; format: ADME, organism-based; settings: in vivo, po; method in brief: as §1
[26] = test system: Mus musculus; assay: Induction of Cyp3a11 gene expression in male wild type mouse liver at 500 mg/kg for 7 to 14 days dosed through vitamin E-deficient base diet by qPCR method; format: ADME, organism-based; settings: in vivo, po; method in brief: as §2
[27] = test system: Mus musculus; assay: Induction of Cyp4f18 gene expression in wild type mouse liver at 500 mg/kg for 7 to 14 days dosed through vitamin E-deficient base diet by qPCR method; format: ADME, organism-based; settings: in vivo, po; method in brief: as §2
[28] = test system: Mus musculus; assay: Induction of Cyp3a11 gene expression in male PXR-humanized mouse liver at 500 mg/kg for 7 to 14 days dosed through vitamin E-deficient base diet by qPCR method; format: ADME, organism-based; settings: in vivo, po; method in brief: as §2
[29] = test system: Mus musculus; assay: Effect on Ugt1a6b gene expression in male PXR-humanized mouse liver at 500 mg/kg for 7 to 14 days dosed through vitamin E-deficient base diet by qPCR method; format: ADME, organism-based; settings: in vivo, po; method in brief: as §1
[30] = test system: Mus musculus; assay: Effect on Ugt2b5 gene expression in wild type mouse liver at 500 mg/kg for 7 to 14 days dosed through vitamin E-deficient base diet by qPCR method; format: ADME, organism-based; settings: in vivo, po; method in brief: as §1

Activity [1]: Not Active
Activity [2]: Not Active
Activity [3]: Not Active
fold change (FC) [4]: 2.4
Activity [5]: Not Active
fold induction [6]: 2.2
Activity [7]: Not Active
Activity [8]: Not Active
Activity [9]: Not Active
Activity [10]: Not Active
Activity [11]: Not Active
Activity [13]: Not Active
Activity [14]: Not Active
Activity [15]: Not Active
Activity [16]: Not Active
Activity [17]: Not Active
Activity [18]: Not Active
fold induction [19]: 7.3
Activity [20]: Not Active
Activity [21]: Not Active
Activity [22]: Not Active
Activity [23]: Not Active
Activity [24]: Not Active
Activity [25]: Not Active
Activity [26]: Active
Activity [27]: Not Active
Activity [28]: Not Active
Activity [29]: Not Active
Activity [30]: Not Active
Compound: CC(=O)Oc1c(C)c(C)c2c(c1C)CCC(C)(CCCC(C)CCCC(C)CCCC(C)C)O2 (racemic) [alpha-TOCHOPHERYL ACETATE]
Drug metabolism [12]: metabolite_detected
